Compounds with a hit are over-represented: about 3.7% of the library has one in this group of screens.
KCNK3 inh: human KCNK3 channel inhibition, primary screen. O14649. CHO-KCNK3 thallium flux, FluxOR fluorescence; hits give low values. B-score at 10 µM. hit rate 0.84% among 340,000. AID 602410;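 active = B-score under library mean minus 4 SD, starting fluorescence ratio at most library mean plus 5 SD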;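 also: more negative B-score means stronger inhibition of thallium flux through KCNK3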
hERG rescue: hERG (human) protection from proarrhythmic block | Q12809 | CHO-hERG, FluxOR thallium flux, dofetilide IC70 present | activation (rescue from dofetilide block), less the hit threshold, % at 10 µM | hit rate 0.51% among 310,000 | AID 1511;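 active = activation above the mean of controls blocked by dofetilide plus 5 SD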;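 also: thallium influx through hERG after potassium depolarization seen as dye fluorescence rise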
Target sequence (Q12809 whole entry, looked up): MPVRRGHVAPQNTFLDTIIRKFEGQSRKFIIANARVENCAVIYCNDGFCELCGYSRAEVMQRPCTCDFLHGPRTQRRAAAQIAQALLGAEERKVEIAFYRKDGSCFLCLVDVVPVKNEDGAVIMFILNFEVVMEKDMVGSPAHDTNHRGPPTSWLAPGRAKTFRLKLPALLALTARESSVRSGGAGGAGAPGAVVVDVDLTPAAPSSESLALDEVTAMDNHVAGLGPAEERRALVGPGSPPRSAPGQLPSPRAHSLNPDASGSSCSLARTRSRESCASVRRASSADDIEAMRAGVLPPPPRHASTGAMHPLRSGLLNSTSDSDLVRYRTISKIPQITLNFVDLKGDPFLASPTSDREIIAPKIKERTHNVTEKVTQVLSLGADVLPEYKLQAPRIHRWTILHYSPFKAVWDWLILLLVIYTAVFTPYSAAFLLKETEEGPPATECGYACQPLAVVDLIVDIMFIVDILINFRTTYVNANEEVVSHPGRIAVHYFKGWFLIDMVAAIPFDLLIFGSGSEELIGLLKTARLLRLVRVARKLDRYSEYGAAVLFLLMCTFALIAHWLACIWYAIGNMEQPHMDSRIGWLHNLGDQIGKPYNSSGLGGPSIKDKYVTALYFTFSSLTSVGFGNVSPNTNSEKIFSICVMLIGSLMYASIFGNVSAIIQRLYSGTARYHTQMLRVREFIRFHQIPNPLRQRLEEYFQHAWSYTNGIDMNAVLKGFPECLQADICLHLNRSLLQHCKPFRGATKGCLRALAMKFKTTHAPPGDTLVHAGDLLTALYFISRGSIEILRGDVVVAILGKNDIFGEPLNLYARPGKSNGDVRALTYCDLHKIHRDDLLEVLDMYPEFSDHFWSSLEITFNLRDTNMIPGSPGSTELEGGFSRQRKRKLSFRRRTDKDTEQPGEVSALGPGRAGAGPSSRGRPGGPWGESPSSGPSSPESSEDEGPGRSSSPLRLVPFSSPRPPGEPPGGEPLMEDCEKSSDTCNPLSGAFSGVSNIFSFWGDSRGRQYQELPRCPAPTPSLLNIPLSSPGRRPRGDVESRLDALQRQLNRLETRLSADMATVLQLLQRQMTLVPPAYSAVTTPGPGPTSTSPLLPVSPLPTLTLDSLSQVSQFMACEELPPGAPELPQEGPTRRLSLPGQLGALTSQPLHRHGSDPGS
KCNQ1 inh: human KCNQ1 channel inhibition; P51787; CHO-K1 KCNQ1, FluxOR thallium flux fluorescence; hits give high values; B-score at 10 µM; hit rate 1.3% among 310,000;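 active = compounds whose thallium flux B-score, printed positive for inhibition, exceeds three library SD while starting fluorescence stays within three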;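 also: channel opened by potassium depolarization with thallium stimulus after 20 min compound exposure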
KCNQ1 pot: potentiators or activators of human KCNQ1 potassium channel | P51787 | CHO-K1 KCNQ1, thallium flux FluxOR fluorescence; hits give high values | B-score at 10 µM | hit rate 0.35% among 310,000 | AID 2648;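 active = fluorescence ratio B-score, a plate-corrected score, at least three library SD, with initial intensity B-score within 5 SD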
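assay system = KCNQ1-transfected CHO-K1 cells | medium = assay buffer with matched DMSO | probe or stimulus = depolarizing K+/Tl+ stimulus, K2SO4 and Tl2SO4 each 12.5 mM in 5x stock | dosing = single dose | incubation = dye 90 min, compound 20 min, room temperature | detection = kinetic FluxOR fluorescence, 10 s baseline plus 110 s post-stimulus | evaluation = ratio B score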
KCNK9 block: human KCNK9 channel inhibition | Q9NPC2 | B-score at 10 µM | AID 488922 | HEK293 KCNK9, FluxOR thallium flux fluorescence; hits give low values | hit rate 1.2% among 310,000;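 active = ratio B-score over 3 SD below the library mean, with starting fluorescence within 5 SD of its mean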;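 also: negative B-score means less thallium flux so channel inhibition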
Kir21 inh: blocks the mouse Kir2.1 inward-rectifier potassium channel. P35561. HEK293-Kir2.1, FluxOR thallium flux fluorescence; hits give low values. B-score at 10 µM. hit rate 0.85% among 310,000;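 active = fluorescence ratio B-score at or below minus 3 SD of library scores, with starting-brightness B-score within 2 SD, cut at about -4.2 in these data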;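 also: channel flux triggered by added potassium and thallium sulfate stimulus; B-score of peak minus minimum fluorescence over baseline after thallium stimulus; more negative B-score means stronger Kir2.1 block with less thallium influx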
KCNK9 block conf: confirmation of human KCNK9 potassium channel inhibitors; HEK293 KCNK9 cells, FluxOR thallium flux fluorescence; hit rate 43% among 4,900; inhibition, % at 10 µM; shares compounds with KCNK9 block; AID 492992;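 active = thallium signal inhibited by more than 5 SD of the compound-free buffer control wells, on both duplicate plates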
Kir2-1 spec: selectivity of KCNK9 modulators against mouse Kir2.1; shares compounds with KCNK9 block; Kir2.1 cells, FluxOR thallium flux fluorescence; inhibition, % at 10 µM; hit rate 4% among 4,900; AID 492993;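 active = thallium signal drop more than 5 SD beyond the mean of the no-compound control wells, seen in both duplicate plates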;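 also: signal is fluorescence rise after thallium addition divided by baseline fluorescence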
HEK293 Tl ctr: second check of KCNK9 modulator effects in non-induced HEK293 cells | shares compounds with KCNK9 block | FluxOR thallium flux | inhibition, % at 10 µM | hit rate 40% among 4,900 | AID 492997;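 active = thallium signal drop beyond 5 SD of the untreated control mean, on both duplicate plates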
Large screens that a line does not name were inactive (follow-up assays come after a bar, where shown).

CCOC(=O)/C(=N\Nc1ccccc1Cl)N(C)C1CCCCC1	KCNK9 block -8.8 | KCNK9 block conf 64% | Kir2-1 spec inactive | HEK293 Tl ctr 50%
CC(C)Cn1cnc2c(c(-c3ccccc3)c(-c3ccccc3)n2Cc2ccco2)c1=N	KCNQ1 inh 9, KCNK9 block -9.85, Kir21 inh -9.72 | KCNK9 block conf 67.5% | Kir2-1 spec 56.5% | HEK293 Tl ctr 28.5%
O=C(NCc1cccnc1)c1cc(Sc2cccc(Cl)c2)nc2ccccc12	KCNK9 block -8.2 | KCNK9 block conf 36% | Kir2-1 spec inactive | HEK293 Tl ctr inactive
COC(=O)[C@]1(C)N[C@H](c2ccc(-c3cccc(Cl)c3)cc2)[C@@H]2C(=O)N(C)C(=O)[C@@H]21	none (no result: hERG rescue, KCNQ1 inh, KCNQ1 pot, KCNK9 block, Kir21 inh)
Cc1sc2nc(-c3cccnc3)nc(Cl)c2c1-c1ccccc1	none | KCNK9 block conf inactive | Kir2-1 spec inactive | HEK293 Tl ctr inactive
COCc1ccc(C(=O)N2CCCC(C(=O)c3ccc(SC)cc3)C2)o1 (stereo not drawn)	none | KCNK9 block conf inactive | Kir2-1 spec inactive | HEK293 Tl ctr inactive
Cc1cc(C(=O)N2CCCC(C(=O)c3ccc4ccccc4c3)C2)nn1C (stereo not drawn)	none | KCNK9 block conf inactive | Kir2-1 spec inactive | HEK293 Tl ctr inactive
COc1ccc(CCC(C)NCc2cc(OC)cc(OC)c2)cc1 (stereo not drawn)	none
O=C(Oc1ccccc1)c1cccc2cccc(C(=O)Oc3ccccc3)c12	KCNK9 block -9.22 | KCNK9 block conf 42.5% | Kir2-1 spec inactive | HEK293 Tl ctr 26.0%
CC(=O)c1ccccc1NC(=O)CSc1nnc(Cc2csc(C)n2)o1	none
COC(=O)C1CN(C(=O)COc2cc(C)c(Cl)c(C)c2)c2ccccc2O1 (stereo not drawn)	KCNK9 block -9.9 | KCNK9 block conf inactive | Kir2-1 spec inactive | HEK293 Tl ctr 34%
CCOC(=O)Cn1c(=NC(=O)CSC(C)=O)sc2cc(F)ccc21	KCNK9 block -8.6 | KCNK9 block conf 63% | Kir2-1 spec inactive | HEK293 Tl ctr 33%
COc1ccc(-c2ccc(OC)c([C@H]3[C@H]4C=CC[C@@H](C)[C@@H]4C(=O)N3Cc3ccccc3)c2)cc1OC	none | KCNK9 block conf inactive | Kir2-1 spec inactive | HEK293 Tl ctr inactive
CCN(CC(=O)NC(=O)NC1CCCCC1)Cc1ccccc1	none | KCNK9 block conf inactive | Kir2-1 spec inactive | HEK293 Tl ctr inactive
O=S(=O)(NCC(c1ccco1)N1CCN(c2ccccc2F)CC1)c1ccc(F)cc1 (stereo not drawn)	KCNK9 block -13 | KCNK9 block conf 46% | Kir2-1 spec inactive | HEK293 Tl ctr 34%
CC(=O)Nc1ccc(CN2CCCC(C(=O)c3cccc(C(F)(F)F)c3)C2)cc1 (stereo not drawn)	none
COC(=O)C(Oc1ccc2c(-c3ccc(OC)cc3)cc(=O)oc2c1)c1ccccc1 (stereo not drawn)	KCNK9 block -9.3 | KCNK9 block conf 54% | Kir2-1 spec inactive | HEK293 Tl ctr 36%
CCOC(=O)Cn1cnc2scc(-c3ccc(C)cc3)c2c1=O	none | KCNK9 block conf inactive | Kir2-1 spec inactive | HEK293 Tl ctr inactive
COc1ccccc1NC(=O)N1CCCC1C(=O)Nc1ccc2c(c1)OCO2 (stereo not drawn)	none
CC(=O)NC(CC(=O)OCC(=O)c1ccc(NC(=O)CC(C)C)cc1)c1ccccc1 (stereo not drawn)	none (no result: hERG rescue, KCNQ1 inh, KCNQ1 pot, KCNK9 block, Kir21 inh)
CCOc1ccc(S(=O)(=O)N2CCC(C(=O)NC3CCCCC3)CC2)cc1	none
CC1SCC(NC(=O)c2cccc(Cl)c2)CS1 (stereo not drawn)	KCNK9 block -10 | KCNK9 block conf 44% | Kir2-1 spec inactive | HEK293 Tl ctr 26%
Cc1ccc(C)c(C(=O)COC(=O)c2cc([N+](=O)[O-])ccc2NCCO)c1	KCNQ1 pot 11, KCNK9 block -8.22 | KCNK9 block conf 59.0% | Kir2-1 spec inactive | HEK293 Tl ctr inactive
COc1ccc(N2CCN(C(=O)c3ccc(F)cc3)CC2)c([N+](=O)[O-])c1	none

Bioassay records (PubChem)
